Screening data from PubChem BioAssay.
Yeast growth inh – yeast BB579 growth reduction in restrictive medium | inhibition, % at 10 µM | AID 804 | 140,000 compounds, 0.51% hits | S. cerevisiae BB579 growth, OD615, 48 h;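 active = inhibition above a set limit, 3 SD over the mean compound inhibition, cut at about 44% in these data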
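Material: Saccharomyces cerevisiae DeaD strain BB579, replicative lifespan model yeast; buffer or medium: CSMM-D restrictive synthetic medium containing dextrose (glucose); compound: 10 µM single dose, DMSO 0.25%; timing: 48 h compound exposure at 30 °C after 4 h preincubation; signal: turbidity as optical density at 615 nm; benchmarks: positive control amphotericin B 10 µg/mL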
Yeast life ext – extends the lifespan of yeast. S. cerevisiae growth with nicotinamide, OD615; deaD strain in restrictive glucose medium. inhibition of the nicotinamide effect, % at 10 µM. 130,000 compounds, 0.68% hits. AID 775;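 active = inhibition above a set limit, placed 3 SD over the median of all compounds, cut at about 26% in these data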
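Assay system: engineered S. cerevisiae DeaD replicative-lifespan strain, galactose-grown log-phase cells; Buffer or medium: CSMM-D glucose medium, restrictive; Probe or stimulus: nicotinamide 1.5 mM; Compound: single dose 10 µM compound, 0.25% DMSO; Schedule: 4 h preincubation then 48 h treatment at 30 °C; Technique: OD615 measurement.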
HMGR II inh – inhibitors of class II HMG-CoA reductase from Enterococcus faecalis | purified E. faecalis HMGR, NADPH absorbance 340 nm kinetic | inhibition, % at 10 µM | 190,000 compounds, 0.41% hits | AID 1066;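 active = inhibition above a set limit, the median over all tested compounds plus 3 SD, cut at about 9.5% in these data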;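 also: enzyme runs in reverse so mevalonate oxidation gives rising NADPH absorbance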
RAM inhibit – yeast RAM network inhibition; S. cerevisiae dse1pr::URA3 reporter, 5-FOA growth OD615, 2 d; analog-sensitive cbk1-as2 kinase mutant strain; inhibition, % at 50 µM; 190,000 compounds, 1.8% hits;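 active = inhibition above a set limit, 3 SD over mean compound inhibition, cut at about 8.4% in these data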;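 also: inhibition rescues growth on 5-FOA so higher OD means more RAM inhibition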
Insulin prom inh – TRM-6 insulin promoter activity inhibition; TRM-6 cells, insulin promoter-eGFP reporter, imaging; reporter expression induced with tamoxifen; inhibition, % at 2 µM; 130,000 compounds, 0.9% hits; AID 1273;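 active = inhibition above the mean plus 3 SD, with well images judged a real hit on visual review, cut at about 60% in these data, passing the limit was not always enough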
Large screens that a line does not name were inactive; ! = a repeat was not active. Only some compounds are listed: those with a hit (about 3.7% of all), similar ones and a draw of the others.

CC(C)(C)c1nn2cnnc2n(/N=C/c2ccccc2)c1=O	none (no result: Insulin prom inh)
CCCc1nc2ccccc2[nH]1	Insulin prom inh 80
O=C(Nc1ccccc1)C1=C[C@@H](c2coc3ccccc3c2=O)C[C@@H](OCCCCO)O1	none (no result: Yeast growth inh, Yeast life ext, Insulin prom inh)
COc1ccc(CCNC(=O)c2cnn3c(C(F)F)cc(C)nc23)cc1OC	Yeast growth inh 51 (no result: Insulin prom inh)
COc1ccccc1C1CCCN1Cc1nc(-c2ccc(C)s2)oc1C (stereo not given)	HMGR II inh 12 (no result: Yeast growth inh, Yeast life ext)
O=C(NCc1ccco1)c1ccc(COc2cccc3ccccc23)cc1	none (no result: Insulin prom inh)
Cc1cc([N+](=O)[O-])ccc1N=Nc1c(N)[nH]n(-c2ccccc2)c1=O	RAM inhibit 8.6 (no result: Yeast growth inh, Yeast life ext)
CCSc1nc2ccccc2[nH]1	Insulin prom inh 100!
COCCCNC(=O)C1CCC(CNS(=O)(=O)c2ccc(Cl)cc2)CC1 (stereo not given)	none (no result: Yeast growth inh, Yeast life ext)
C=CCN(CC=C)c1ccc(N2C(=O)C3CCCCC3C2=O)cc1[N+](=O)[O-] (stereo not given)	RAM inhibit 9.0 (no result: Yeast growth inh, Yeast life ext, Insulin prom inh)
O=C(CCc1nnc(CCCCc2ccccc2)o1)NCc1cc(F)ccc1F	RAM inhibit 11 (no result: Yeast growth inh, Yeast life ext, Insulin prom inh)
COc1cccc(-c2nc(Cc3ccc(OC)c(OC)c3)no2)c1	none (no result: Insulin prom inh)
CC1=NNC(=O)C1CCC(=O)N/N=C/C(Br)=C/c1ccccc1 (stereo not given)	Yeast life ext 35 (no result: Insulin prom inh)
CCCCCCC(=O)NNC(=O)c1c(O)c2ccccc2n(CC)c1=O	none (no result: Yeast growth inh, Yeast life ext)
Cc1ccc(COc2ccc(Br)cc2/C=N/O)cc1	Yeast growth inh 89
N=C1SCC(=O)N1c1ncc(Cc2ccc(F)cc2)s1	none (no result: Yeast growth inh, Yeast life ext)
O=S(=O)(NCCSc1ccc(Cl)cc1)c1ccc2c(c1)OCCO2	none (no result: Insulin prom inh)
O=[N+]([O-])c1cc(CN2CCCC2)c2cccnc2c1O	Yeast growth inh 60.2
CC(C)C(=O)Nc1ccc2c(c1)C(=O)NC2=O	none (no result: Yeast growth inh, Yeast life ext)
Oc1ccc(F)c2cccnc12	none (no result: Yeast growth inh, Yeast life ext, Insulin prom inh)
OCc1ccc(O)c2ncccc12	Yeast growth inh 96.2
CC(C)C(c1nnnn1C1CCCC1)N1CCc2ccccc21 (stereo not given)	none (no result: Insulin prom inh)
CCCCc1c(C)nc2ccccc2c1SCCC(=O)O	none (no result: Yeast growth inh, Yeast life ext)
CCc1cc2cc(OC)ccc2nc1SCC(=O)NNC(=O)c1ccco1	none (no result: Yeast growth inh, Yeast life ext, Insulin prom inh)
COc1ccccc1/C=C(/C(=O)OCC(=O)N(C)Cc1ccccc1)c1ccccc1	RAM inhibit 10 (no result: Insulin prom inh)
CCC(=O)Nc1ccc(C(=O)CSc2nc3ccccc3[nH]2)cc1	Insulin prom inh 60
c1ccc(-c2nc(NCc3ccco3)c3oc4ccccc4c3n2)cc1	RAM inhibit 11
c1ccc(-c2nc3c(ccc4ccccc43)[nH]2)nc1	Yeast growth inh 72 (no result: Yeast life ext)
COc1ccc(C)cc1NC(=O)C(OC(=O)c1cc(C)oc1C)c1ccccc1 (stereo not given)	RAM inhibit 11 (no result: Insulin prom inh)
Oc1ccc(CN2CCCCC2)c2cccnc12	Yeast growth inh 45.0 (no result: Yeast life ext)
CCc1nnc(NC(=O)c2cccnc2SC)s1	none (no result: Yeast growth inh, Yeast life ext, Insulin prom inh)
COc1ccc(C(OCC2CO2)c2ccc(OC)cc2)cc1 (stereo not given)	Insulin prom inh 77 (no result: Yeast growth inh, Yeast life ext)
CCN1CCN(CCC(=O)Nc2ccc3c(c2)OCO3)CC1	HMGR II inh 16 (no result: Yeast life ext)
CCOC(=O)c1c(-c2ccc(C)o2)csc1NC(=O)CSc1nnc(C)s1	RAM inhibit 11 (no result: Insulin prom inh)
Cc1ccc(NC(=O)CCC(=O)OCC(=O)c2ccc(Oc3ccc([N+](=O)[O-])cc3)cc2)cc1C	RAM inhibit 10.6
Cc1ccc(NC(=O)C(OC(=O)c2ccc(O)cc2)c2ccccc2)cc1Cl (stereo not given)	RAM inhibit 8.5
COC(=O)c1sccc1NC(=O)c1cc(-c2ccc(C)cc2C)nc2ccccc12	none
CCOC1(C)OCC(=O)[C@]2(CCC3C4CCC5=CC(=O)C=CC5(C)C4C(=O)CC32C)O1 (stereo not given in full)	none (no result: Insulin prom inh)
CCS(=O)(=O)Nc1ccc(-c2cc(-c3ccccc3)c3cc(C)ccc3n2)cc1	none (no result: Insulin prom inh)
COc1ccc(C(=O)Nc2cc([N+](=O)[O-])ccc2N2CCCC2)cc1	RAM inhibit 8.5 (no result: Yeast growth inh, Yeast life ext)
COc1ccc(NCc2nc3ccccc3n2CCOc2ccc(C)cc2)cc1	Yeast growth inh 92
Cc1ccccc1N(C)S(=O)(=O)c1ccc2[nH]cc(C(=O)NCC3CCCO3)c(=O)c2c1 (stereo not given)	none
COc1ccc(NC(=S)N2CCN(C/C=C/c3ccccc3)CC2)cc1	none (no result: Insulin prom inh)
